Measured values reported in publication PMC3076219 (European journal of immunology, 2009).
Entries after “also recorded” stand apart in the source; their conditions may differ.

What was measured:
[1] = system: neutrophils; details: cited from earlier work
[2] = system: neutrophils; details: ref [66]; cited from earlier work
[3] = system: neutrophils; experiment: Calcium mobilization of neutrophils; assay type: cell-based, human
[4] = system: CXCR2; experiment: CXCR2 surface expression on monocytes; assay type: cell-based, human; details: Supporting information Fig. 2
[5] = system: FPR2; experiment: FPR2 surface expression on monocytes; assay type: cell-based, human; details: Supporting information Fig. 2
[6] = system: THP-1 cells; experiment: Calcium mobilization in THP-1 cells; assay type: cell-based; details: Fig. 7C
Summary of the method: (§1)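 Peripheral blood monocytes (kit-isolated from PBMC, CD14-checked) or THP-1 cells at 10^7/mL were loaded with 5 µM Indo-1-AM for 7 min at 37 °C, then held 10 min at RT and washed in cold PBS. Cells were run at 2×10^6/mL in KRP (PBS, 1.5 mM CaCl2, 1.5 mM MgSO4). After baseline they got a first stimulus, then a second. Flow cytometry used 351 nm excitation and the 405:485 nm ratio, gating live cells. Three independent experiments.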

[7] = system: monocytes; experiment: Migration of monocytes, 24-well Transwell; assay type: cell-based, human; details: LL-37 5 µM, Fig. 7F
Summary of the method: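 CFSE-labelled monocytes or THP-1 cells (5 µM, 5 min RT) at 2×10^6/mL in phenol-red-free RPMI 1640 with 1% FBS went in the Transwell upper chamber (3-µm pores). Stimuli in the lower chamber included CXCL1 50 nM, WKYMVm 5 µM and ATP/BzATP 50 µM. Cells were used with or without 20 min preincubation with 10 µM CXCR2 antagonist. Incubation at 37 °C lasted 90 min for monocytes and 2 h for THP-1. Lower-well cells were read at 495 nm against a standard curve, in quadruplicate.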

[8] = system: neutrophils; experiment: Cross-desensitization of calcium mobilization of neutrophils; assay type: cell-based, human; details: WKYMVm first
[9] = system: monocytes; experiment: Calcium mobilization in monocytes; assay type: cell-based, human; details: ATP or WKYMVm first, then LL-37; Fig. 7D
Summary of the method: as §1

[10] = system: CXCR1; experiment: CXCR1 surface expression on neutrophils, flow cytometry; assay type: cell-based, human; details: WKYMVm 1 µM, 10 µM, 100 µM; 3h; Fig. 2B
Summary of the method: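 Human blood neutrophils were isolated by dextran sedimentation and Ficoll (>95% CD16+) and held at 5×10^6/mL in RPMI 1640 with 1% FBS. They were treated 3h with a dose series (test peptide 1–10 µM; chemokines 1, 5, 10, 50 nM) or with 5 µM for 0.5–3h. Cells were blocked in 10% human serum and stained with anti-CXCR1-APC/anti-CXCR2-FITC or anti-P2X7-FITC, plus anti-CD16. Read-out was flow cytometry GMFI.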

[11] = system: CXCR2; experiment: CXCR2 surface expression on neutrophils, flow cytometry; assay type: cell-based, human; details: WKYMVm 1 µM, 10 µM, 100 µM; 3h; Fig. 2B
[12] = system: neutrophils; experiment: Neutrophil migration, 24-well Transwell; assay type: cell-based, human; details: Fig. 6H
Summary of the method: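 CFSE-labelled human neutrophils (5 µM, 5 min RT) at 5×10^6/mL in phenol-red-free RPMI 1640 with 1% FBS went in the Transwell upper chamber (3-µm pores). The lower chamber held test peptide (1 or 5 µM) or medium. Some cells were first preincubated 20 min with 10 µM CXCR2 antagonist. After 1 h at 37 °C, migrated cells were read at 495 nm against a standard curve. Quadruplicate; unpaired t-test.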

[13] = system: neutrophils; details: ref [27]; cited from earlier work
[14] = system: CXCR1; details: indirect, inside-out signaling; ref [16]; cited from earlier work
[15] = system: CXCR2; details: indirect, inside-out signaling; ref [16]; cited from earlier work

pertussis toxin [PTX]
block of CXCL8, fMLF, LTB4, CXCL6, and MNCF stimulated neutrophil migration ([1]; ref [33], [63], [65]): able to block
block of FPR- and CXCR-induced oxidase activity of neutrophils [2]: able to block

WKYMVm [reference compound]
calcium flux response in the absence of extracellular Ca2+ ([3]; PBS without calcium and magnesium, LL-37 5 µM, WKYMVm 5 µM, ATP 5 µM, Fig. 3C): capable of generating a calcium flux response
CXCR2 down-regulation on monocytes [4]: down regulated FPR2 and CXCR2
FPR2 down-regulation on monocytes [5]: down regulated FPR2 and CXCR2
calcium signal in THP-1 cells [6]: but not WKYMVm gives a robust calcium signal
block of LL-37 induced signal by WKYMVm pretreatment ([6]; WKYMVm first, then LL-37, THP-1): does not block the LL-37 induced signal
stimulation of migration of monocytes ([7]; CXCL1 50 nM, WKYMVm 5 µM, ATP 50 µM, BzATP 50 µM, 90 min, 37°C): only LL-37 stimulated migration of monocytes
cross-desensitization of CXCL1 response by WKYMVm ([8]; then CXCL1, Supporting information Fig. 3E-F): this was the case for CXCL1
cross-desensitization of LL-37 response by WKYMVm ([8]; then LL-37, Supporting information Fig. 3C-D): able to block LL-37 stimulated calcium mobilization
cross-block of LL-37 stimulated calcium mobilization in monocytes [9]: neither ATP nor WKYMVm cross-block LL-37 stimulated calcium mobilization
CXCR1 surface expression [10]: caused down-regulation of both CXCR2 and CXCR1 expression with similar kinetics
CXCR2 surface expression [11]: caused down-regulation of both CXCR2 and CXCR1 expression with similar kinetics

O=C(Nc1ccc([N+](=O)[O-])cc1O)Nc1ccccc1Br [SB225002]
inhibition of neutrophil migration with CXCL1 or CXCL8 ([1]; SB225002, ref [27]): dose dependent inhibition
inhibition of CXCL1 and CXCL7 stimulated neutrophil migration ([1]; ref [27]): completely inhibited
inhibition of CXCL8 stimulated neutrophil migration ([1]; ref [27]): partially inhibited
reduction of [Ca2+]i for LL-37 ([3]; SB225002 10 µM, then 180 s later LL-37 5 µM, Fig. 6A): > 90%
inhibition of calcium mobilization for ATP ([3]; SB225002 10 µM, ATP 5 µM, Fig. 6F): not for fMLF (Fig. 6E), ATP
inhibition of calcium mobilization for CXCL1 ([3]; SB225002 10 µM, CXCL1 10 nM, Fig. 6C): complete inhibition
inhibition of calcium mobilization for CXCL7 ([3]; SB225002 10 µM, CXCL7 10 nM, Fig. 6B): complete inhibition
inhibition of CXCL8 stimulation ([Ca2+]i) ([3]; SB225002 10 µM, CXCL8 10 nM, Fig. 6D): about 50%
inhibition of calcium mobilization for WKYMVm ([3]; SB225002 10 µM, WKYMVm 5 µM, Fig. 6G): not for fMLF (Fig. 6E), ATP (Fig. 6F) or WKYMVm
inhibition of calcium mobilization for fMLF ([3]; SB225002 10 µM, fMLF 100 nM, Fig. 6E): not for fMLF
migration of SB225002 treated controls ([12]; SB225002 10 µM without LL-37): did not interfere with cell migration
inhibition of LL-37-induced neutrophil migration ([12]; SB225002 10 µM, 20 min pretreatment, LL-37 5 µM, p<0.05): completely inhibited; also recorded: completely block
inhibition of [Ca2+]i of neutrophils treated with CXCL1 or CXCL8 [13]: dose dependent inhibition
inhibition of LL-37-stimulated monocyte migration ([7]; SB225002 10 µM, 20 min preincubation): blocked

TNFα
CXCR1 down-regulation [14]: cause down-regulation of CXCR2 and CXCR1
CXCR2 down-regulation [15]: cause down-regulation of CXCR2 and CXCR1
